From PubChem
This is a sample that favours compounds with a hit; in the whole collection about 1.2% have one here.
PfGluPho inh – PfG6PD enzyme inhibitors, primary screen, biochemical, fluorescence intensity, uHTS; glucose-6-phosphate dehydrogenase-6-phosphogluconolactonase (Plasmodium falciparum 3D7); PfGluPho enzyme, NADPH resazurin-diaphorase fluorescence; inhibition, % at 20 µM; actives 0.78% (n = 350,000);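 active = inhibition reaching at least a set limit at 20 µM in the primary screen, cut at about 59% in these data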;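 note: 0% = DMSO wells with substrate and 100% = DMSO wells lacking glucose-6-phosphate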
HKDC1 inh – HKDC1 hexokinase inhibitors, primary screen, biochemical, fluorescence, uHTS. Q2TB90. recombinant HKDC1, G6PDH/diaphorase resazurin coupled fluorescence. inhibition, % at 20 µM. actives 0.16% (n = 340,000);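 active = inhibition above about 35% when tested at 20 µM, limit read from the data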;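 note: plate controls were DMSO wells with enzyme for no effect and DMSO wells lacking enzyme for full effect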
Target sequence (Q2TB90 whole entry, looked up): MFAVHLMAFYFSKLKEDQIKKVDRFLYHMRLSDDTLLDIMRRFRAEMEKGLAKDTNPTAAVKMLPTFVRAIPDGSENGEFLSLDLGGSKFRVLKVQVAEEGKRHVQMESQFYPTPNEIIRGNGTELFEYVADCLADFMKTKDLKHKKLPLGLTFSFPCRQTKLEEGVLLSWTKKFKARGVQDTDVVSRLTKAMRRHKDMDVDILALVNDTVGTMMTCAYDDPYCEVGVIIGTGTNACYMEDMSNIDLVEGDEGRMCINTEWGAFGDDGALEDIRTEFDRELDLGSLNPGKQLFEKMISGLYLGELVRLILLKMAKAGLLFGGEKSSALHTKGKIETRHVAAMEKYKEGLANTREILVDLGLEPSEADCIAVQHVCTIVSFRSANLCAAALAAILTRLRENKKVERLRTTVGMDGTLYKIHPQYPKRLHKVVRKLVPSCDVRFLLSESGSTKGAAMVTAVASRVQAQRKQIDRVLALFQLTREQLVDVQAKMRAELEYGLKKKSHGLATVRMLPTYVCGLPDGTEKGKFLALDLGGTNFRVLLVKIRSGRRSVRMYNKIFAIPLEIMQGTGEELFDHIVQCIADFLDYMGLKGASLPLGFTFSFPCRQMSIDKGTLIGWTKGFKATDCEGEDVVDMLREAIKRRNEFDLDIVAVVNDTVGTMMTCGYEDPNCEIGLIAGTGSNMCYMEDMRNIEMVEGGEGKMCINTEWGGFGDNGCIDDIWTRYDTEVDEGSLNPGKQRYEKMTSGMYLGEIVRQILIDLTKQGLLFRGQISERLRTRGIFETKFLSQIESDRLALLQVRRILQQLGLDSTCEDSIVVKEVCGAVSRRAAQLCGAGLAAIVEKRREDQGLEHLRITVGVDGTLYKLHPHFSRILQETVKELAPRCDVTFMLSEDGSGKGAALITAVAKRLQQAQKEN
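Material – in-house recombinant HK5 (HKDC1) enzyme · Quantity – HKDC1 at 5 µg/mL · Buffer or medium – pH 8.0 Tris buffer with 10 mM MgCl2 · Reagent – glucose with 1 mM ATP · Dosing – single 20 µM dose · Times – reaction time 90 min, room temperature, protected from light · Technique – resorufin fluorescence at 613 nm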
G6PDH counter – L. mesenteroides G6PDH inhibitors, counter-screen for G6PDH-coupled screening assays, biochemical, Leuconostoc mesenteroides enzyme; glucose-6-phosphate dehydrogenase [Leuconostoc mesenteroides]; AID 1020, 2008; inhibition, % at 5 µM; Purified L. mesenteroides G6PDH, diaphorase/resazurin coupled fluorescence, 45 min; actives 0.12% (n = 200,000); in the data active = inhibition above about 50%
Diaphorase inh – diaphorase inhibitors and chemical oxidizers, primary screen, counter-screen for diaphorase-coupled primary assays, biochemical, uHTS, resorufin fluorescence; actives 0.69% (n = 190,000); AID 1217, 2008; diaphorase resazurin-to-resorufin fluorescence, NADH, 16 min; bacterial (C. kluyveri) enzyme, not human; inhibition, % at 20 µM;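 active = primary screen inhibition at 20 µM above a set limit, cut at about 50% in these data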;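 note: plate controls were DMSO with full reaction for no effect and wells lacking NADH for full effect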
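Assay system: diaphorase enzyme from Clostridium kluyveri; Input: enzyme working solution with 0.14 U/mL diaphorase; Timing: 16 min at room temperature; Technique: resorufin fluorescence, excitation 544 nm, emission 590 nm; Benchmarks: positive control minus NADH, DMSO neutral control.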
PfGluPho conf – PfG6PD inhibitors, hit retest, confirmation, biochemical, fluorescence intensity, single concentration; shares compounds with PfGluPho inh; recombinant PfGluPho, NADPH-diaphorase-resazurin fluorescence; inhibition, % at 20 µM; actives 34% (n = 2,400); AID 504753, 2011;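 active = inhibition of at least 50% at 20 µM in any single replicate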;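 note: 0% = DMSO with substrate and 100% = DMSO lacking glucose-6-phosphate substrate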
Diaph ctr 10uM – diaphorase inhibitors and chemical oxidizers, confirmation, counter-screen for P. falciparum G6PD inhibitor project, biochemical, fluorescence intensity, 10 µM NADPH; shares compounds with PfGluPho inh; diaphorase-coupled resazurin reduction, NADPH 10 uM; inhibition, % at 20 µM; actives 39% (n = 820); AID 504862, 2011;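 active = average inhibition reaching 50% or more with the compound at 20 µM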;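 note: resorufin red fluorescence formed as diaphorase reduces resazurin using NADPH; 0% = DMSO with enzyme and 100% = DMSO without enzyme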
Diaphorase 30uM – diaphorase inhibitors and chemical oxidizers, confirmation, counter-screen for P. falciparum G6PD inhibitor project, biochemical, fluorescence intensity, 30 µM NADPH. shares compounds with PfGluPho inh. Diaphorase/resazurin coupled assay, resorufin fluorescence. inhibition, % at 20 µM. actives 29% (n = 820). AID 504863, 2011;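 active = inhibition averaging 50% or more, tested at 20 µM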;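 note: 0% = DMSO with enzyme and 100% = DMSO wells lacking diaphorase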
The depositor's hits bear a star; nt = no result given; ! = a repeat was not active.

SMILES | PfGluPho inh | HKDC1 inh | G6PDH counter | Diaphorase inh | PfGluPho conf | others
C#CCCc1cscc1/C=[N+](\[O-])c1ccc(C(=O)OCC)cc1 | 116* | 1 | nt | nt | 103* | Diaph ctr 10uM=43;Diaphorase 30uM=15
COc1ccccc1/C=N/NC(=O)CCSc1ccccc1 | 63* | 1 | -4 | 0 | 72* | Diaph ctr 10uM=65*;Diaphorase 30uM=67*
Cc1ccc(C(=O)Nc2ccc(O)cc2C(=O)O)cc1 | 66* | 0 | -2 | 20 | 39
Cc1ccccc1C(=O)c1cccn1CC(=O)NC(C)c1ccccc1 (centres undefined) | -11 | -1 | nt | nt | nt
Cn1c(SCC(=O)NNC(=O)c2ccccc2Br)nnc1C(F)(F)F | 1 | 0 | nt | nt | nt
COc1ccc2c(c1)CCc1c(C(=O)N3CCOCC3)noc1-2 | 0 | -10 | 12 | 15 | nt
Cc1cccc(C(=O)Nc2nnc(S(=O)(=O)N3CCOCC3)s2)c1 | 68* | -3 | nt | nt | 61* | Diaph ctr 10uM=48;Diaphorase 30uM=41
O=C1CCCC(O)=C1C(C#Cc1ccccc1)C1=C(O)CCCC1=O | 64* | 29 | -19 | 25 | 40
O=S(=O)(Nc1cccc2cccnc12)c1ccccc1 | 96* | 15 | nt | nt | 52* | Diaph ctr 10uM=61*;Diaphorase 30uM=40
CCOC(=O)c1csc(N)n1 | 1 | -9 | 3 | 4 | nt
O=C(O)C(O)Cc1c[nH]c2ccccc12 (centres undefined) | 1 | -6 | 2 | 4 | nt
COc1ccc(-n2c(C)cc(C(=O)CN3C(=O)c4ccccc4C3=O)c2C)cc1 | 12 | 0 | -2 | 7 | nt
Clc1nssc1=Nc1nncs1 | 100* | -8 | nt | nt | 82* | Diaph ctr 10uM=1;Diaphorase 30uM=-16
O=[N+]([O-])c1ccccc1OCCOCCOc1cccc2cccnc12 | 3 | -7 | -1 | 19 | nt
Cc1ccc(C)c(C(=O)COC(=O)CN2C(=O)C3C4CCC(C4)C3C2=O)c1 (centres undefined) | -5 | 0 | nt | nt | nt
O=[N+]([O-])c1ccc(SCCc2ccncc2)cc1 | 68*! | 7 | nt | nt | 13
COc1cc(C(=O)O/N=C2/C=C(C)C(=O)C=C2C)cc(OC)c1OC | 61* | 4 | 21 | 27 | 57* | Diaph ctr 10uM=27;Diaphorase 30uM=8
COc1ccc(/C=N/NC(=O)C(=O)/C=C2\NC3(CCCC3)Cc3ccccc32)cc1 | 10 | -3 | -29 | 36 | nt
CN(NS(=O)(=O)c1ccc([N+](=O)[O-])cc1)c1ccccc1 | 82* | nt | nt | nt | 55* | Diaph ctr 10uM=91*;Diaphorase 30uM=85*
COc1cc(CNc2ccc(O)cc2)cc(Br)c1OCc1ccccc1F | 60* | 14 | -17 | 38 | 16
O=S(=O)(c1ccccc1)N1CCN=C1SCc1ccccc1 | 79* | -10 | 4 | 10 | 36
CCCCn1c(N)c(N(CC(C)C)C(=O)c2ccc(N3C(=O)CCC3=O)cc2)c(=O)[nH]c1=O | -8 | -3 | nt | nt | nt
COc1ccc(S(=O)(=O)N2CCN(c3nn(C)c(=O)n(C)c3=O)CC2)cc1 | 1 | -5 | nt | nt | nt
COc1cccc(-c2nn(C)c3sc(C(=O)NCc4ccc(C)o4)cc23)c1 | 64* | 6 | 6 | 16 | -9
CCOC(=O)c1ccc(S(=O)(=O)Nc2cc(S(=O)(=O)N3CCOCC3)ccc2O)cc1 | 60* | -14 | nt | nt | 10
Nn1c(SCC(=O)Nc2cccnc2Cl)nnc1-c1ccccc1 | 62* | 4 | nt | nt | 50* | Diaph ctr 10uM=0;Diaphorase 30uM=5
